According to paper PMC8520753 (CPT: Pharmacometrics & Systems Pharmacology, 2021):
Entries after “also recorded” stand apart in the source; their conditions may differ. Like-named read-outs stand apart in the source and are kept apart here.

How the values were obtained:
[1] = Refined pediatric population pharmacokinetic; assay type: in vivo, children (pediatric patients); settings: for Relative oral bioavailability: set to 100% for 0.12 mg/kg
Outline: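 Children from birth to <18 y (VTE and post-Fontan) received oral bodyweight-adjusted rivaroxaban at 0.4 mg–20 mg, as single or multiple o.d./b.i.d./t.i.d. doses of tablet, oral suspension or granules. Plasma concentrations were fitted by PopPK with an 82.48 kg adult reference weight. Age, dose/kg on F1, formulation on ka, renal function and Fontan were screened graphically, then against random-effect estimates.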

CYP3A7 = CYP3A7 (Homo sapiens, UniProt P24462); assay: In vitro analyses of CYP3A7 contribution; assay type: in vitro ADME; settings: historic and recently repeated in vitro analyses, unpublished, data on file
Sequence of CYP3A7 (P24462 whole entry): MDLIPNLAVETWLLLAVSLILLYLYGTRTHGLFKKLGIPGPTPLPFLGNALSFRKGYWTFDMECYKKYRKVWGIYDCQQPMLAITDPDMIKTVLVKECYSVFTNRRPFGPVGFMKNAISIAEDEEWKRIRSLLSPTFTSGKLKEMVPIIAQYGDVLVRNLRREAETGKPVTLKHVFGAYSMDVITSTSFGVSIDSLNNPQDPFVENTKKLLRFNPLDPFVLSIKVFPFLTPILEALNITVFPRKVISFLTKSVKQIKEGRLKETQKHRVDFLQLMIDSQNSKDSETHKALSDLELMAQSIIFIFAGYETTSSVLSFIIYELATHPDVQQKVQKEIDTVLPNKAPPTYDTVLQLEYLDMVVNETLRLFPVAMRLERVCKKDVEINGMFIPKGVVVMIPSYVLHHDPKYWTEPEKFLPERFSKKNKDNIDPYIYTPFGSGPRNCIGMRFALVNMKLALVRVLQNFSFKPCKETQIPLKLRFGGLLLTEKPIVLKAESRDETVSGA

[2] = subject with a bodyweight of 70 kg; cited from earlier work
[3] = integrated PopPK model in adults; cited from earlier work
[4] = cited from earlier work
[5] = cited from earlier work; remark: listed apart in the source
[6] = PopPK fixed effect, children, reference BW 82.48 kg

## O=C(NC[C@H]1CN(c2ccc(N3CCOCC3=O)cc2)C(=O)O1)c1ccc(Cl)s1 [rivaroxaban]
[1]
  ka, tablet, granules for oral suspension and diluted ready-to-use oral suspension: 0.799 h⁻¹
  ka, undiluted ready-to-use oral suspension: 0.226 h⁻¹
[1]; PopPK fixed effect, children
  ka for tablets, granules and diluted suspension: 0.799 h⁻¹
  ka for undiluted suspension: 0.226 h⁻¹
[1]; [6]
  CL for subject with BW of 82.48 kg: 8.02 L/h
  Q for subjects with BW of 82.48 kg: 2.50 L/h
  Vc for subject with BW of 82.48 kg: 53.2 L
  Vp for subject with BW of 82.48 kg: 59.1 L
[1]; allometric exponent, assumed identical for Vc and Vp
  Exponent to scale Vc and Vp on BW: 0.821
[1]; allometric exponent, children
  Exponent to scale Q on BW: 0.761
[1]; at 0.30 mg/kg
  Relative oral bioavailability: 79.1%
[1]; at 0.50 mg/kg
  Relative oral bioavailability: 68.1%
[1]; covariate analysis
  Effect of bodyweight on CL, Q, Vc and Vp: significant effect
[1]; covariate analysis, age 0 to 18 years
  Effect of age on CL or F1: No effect
[1]; covariate analysis, four approaches, eGFR 43.8 to 456 ml/min/1.73 m^2
  Influence of renal function on PK: None of the four methods to test for an influence of renal function led to a significant improvement; also recorded: None of the four tested methods could improve the model fit
[1]; exploratory evaluation
  Effect of comedication (weak or moderate CYP3A4 inhibitors, CYP3A4 inducers) on CL or F1: no significant effect
[1]; human, plasma, oral
  clearance: 134 mL/min
[1]; random effect on CL
  ωCL2 (exponential), interindividual variability: 0.0705
[1]; random effect on F1
  ωF12 (exponential), interindividual variability: 0.0612
[1]; sqrt{exp(ω^2)-1}*100
  Population variation of CL (interindividual variability): 27.0%
  Population variation of F1 (interindividual variability): 25.1%
[1]; ~0.1 to 0.5 mg/kg single doses
  Dose-dependency of relative oral bioavailability: decrease with increasing dose per bodyweight
CYP3A7
  Contribution of CYP3A7 to the high clearance below 2 years: could also be excluded
[2]
  Total plasma clearance: 7.26 L/h
[3]
  Total plasma clearance: 6.58 L/h
[4]; adult mass balance data
  Share of elimination by CYP3A, glomerular filtration and tubular secretion: ~ 54%
[4]; adult mass balance
  Excreted unchanged via feces: 7%
  Share of elimination by CYP2J2: 14%
  Share of elimination by CYP-independent hydrolysis: 14%
  Unaccounted in the mass balance study: 11%
[5]
  Biopharmaceutics Classification System class: class 2
